Experiments:
[1] = tested on: Mycobacterium tuberculosis; assay: Antimicrobial activity against Mycobacterium tuberculosis H37Rv expressing GFP infected in mouse RAW264.7 cells assessed as concentration required to potentiate 0.1 ug/ml […] to inhibit microbial growth by 50% by fluorescence assay; type: functional, organism-based
Procedure, shortened: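 RAW264.7 macrophages infected with H37Rv-GFP at MOI 1:1 for 2 h at 37 °C with shaking. Extracellular bacilli killed with amikacin (20 μM, 1 h). Infected cells added to compound serial dilutions (ten 2-fold) with ethionamide fixed at 0.1 μg/mL, 5 days at 37 °C, 5% CO2. SYTO 60 stained; confocal imaging gives percent infected cells and cell number. Two replicates averaged.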

[2] = tested on: Mycobacterium tuberculosis; assay: Binding affinity to Mycobacterium tuberculosis EthR assessed as change in melting temperature at 20 uM by thermal shift assay
Procedure, shortened: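 Protein unfolding tracked with SYPRO Orange in a real-time PCR instrument. Ligand at 20 μM in EthR buffer (10 mM Tris/HCl, 300 mM NaCl, 0.1 mM EDTA, pH 7.5). Heated 37 to 85 °C at 0.04 °C/s, fluorescence read at Ex/Em 465/510 nm. ΔTm taken as the holo minus apo melting temperature.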

[3] = Solubility in PBS at pH 7.4 after 24 hrs by LC-MS/MS analysis; type: physicochemical
Procedure, shortened: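 10 mM DMSO stock diluted 1:50 into PBS pH 7.4 or MeOH. Shaken 24 h at room temperature, centrifuged, filtered (0.45 μm), diluted tenfold in MeOH. Analysed by LC-MS/MS (SIM or MRM). Solubility from the PBS/MeOH ratio of mass signal areas.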

[4] = Inhibition of Mycobacterium tuberculosis EthR assessed as inhibition of EthR-DNA interaction after 3 mins by SPR assay
Procedure, shortened: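 106-bp biotinylated ethA/ethR intergenic DNA immobilised on a streptavidin chip (about 75 RU). An irrelevant 113-bp bla fragment in the reference channel; signal taken as the channel difference. Preincubated 5 min at 37 °C, injected at 20 μL/min for 3 min at 25 °C. Response read at end of injection; IC50 from dose-response.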

`Cc1nc(-c2ccc(S(=O)(=O)NCC(F)(F)F)cc2)cs1` showed an EC50 [1] of 7.9 µM and a ΔTm [2] of 6.3 °C.
Compound `CC(C)CCNS(=O)(=O)c1ccc(CCC(C)C)cc1` has an EC50 [1] of 6.3 µM and a ΔTm [2] of 3.2 °C.
In the case of `CCCS(=O)(=O)NCc1nc(-c2ccc(C(=O)NCCC(F)(F)F)cc2)cs1`, the solubility at 24 h [3] is reported as 1.3 µg/mL, the EC50 [1] is reported as 0.32 µM and the ΔTm [2] is reported as 6.6 °C. The IC50 [4] was 0.56 µM.
For `CCCCOc1ccc(S(=O)(=O)NCCC(C)C)cc1`, the EC50 [1] was over 10 µM and the ΔTm [2] was 3.6 °C.
With `C#CCNS(=O)(=O)c1ccc(I)cc1` the solubility at 24 h [3] was over 200 µM, the EC50 [1] was over 10 µM and the ΔTm [2] was 0.1 °C. It also gave an IC50 [4] of 160 µM.
In the case of `CC(C)CCNS(=O)(=O)c1ccc(N2CCCC2=O)cc1`, the EC50 [1] is reported as over 10 µM and the ΔTm [2] is reported as 0.6 °C.
With `Cc1nc(-c2ccc(S(=O)(=O)NCCC(F)(F)F)cc2)cs1` the solubility at 24 h [3] was 14.5 µg/mL, the EC50 [1] was 0.29 µM and the ΔTm [2] was 8.5 °C. The IC50 [4] was 0.55 µM.
For `CC(C)CCNS(=O)(=O)c1ccc(-c2ccc(F)cc2)cc1`, the EC50 [1] was over 10 µM and the ΔTm [2] was 2.2 °C.
With `O=C(NCCC(F)(F)F)c1ccc(C#CCNS(=O)(=O)c2ccccc2)cc1` the solubility at 24 h [3] was 3 µg/mL, the EC50 [1] was 0.23 µM and the ΔTm [2] was 4.2 °C. For the same compound, the IC50 [4] was 3.9 µM.
In the case of `CC(C)CCNS(=O)(=O)c1ccc(-c2cnco2)cc1`, the EC50 [1] is reported as over 10 µM and the ΔTm [2] is reported as 1.2 °C.
With `CC(C)CCNS(=O)(=O)c1ccc(I)cc1` the EC50 [1] was over 10 µM and the ΔTm [2] was 1.9 °C.
`CC(=O)Nc1ccc(-c2ccc(S(=O)(=O)NCCC(C)C)cc2)cc1` gave an EC50 [1] of over 10 µM and a ΔTm [2] of 2 °C.
`COc1ccc(-c2ccc(S(=O)(=O)NCCC(C)C)cc2)cc1` gave an EC50 [1] of over 10 µM and a ΔTm [2] of 3.7 °C.
In the case of `Cc1nc(-c2ccc(S(=O)(=O)NCCC(C)C)cc2)cs1`, the solubility at 24 h [3] is reported as 6.6 µg/mL, the EC50 [1] is reported as 5.7 µM and the ΔTm [2] is reported as 6.1 °C. The IC50 [4] was 4.9 µM.
In the case of `CCOC(=O)c1ccc(S(=O)(=O)NCCC(C)C)cc1`, the EC50 [1] is reported as 10 µM and the ΔTm [2] is reported as 4.3 °C.
For `CC(C)CCNS(=O)(=O)c1ccc(-n2cccn2)cc1`, the EC50 [1] was over 10 µM and the ΔTm [2] was 1.9 °C.
In the case of `Cc1nc(-c2ccc(C(=O)NCCC(F)(F)F)cc2)cs1`, the solubility at 24 h [3] is reported as 14.7 µg/mL, the EC50 [1] is reported as 0.08 µM and the ΔTm [2] is reported as 11.2 °C. The IC50 [4] was 0.4 µM.
Compound `Cc1nc(-c2ccc(S(=O)(=O)NCCCC(F)(F)F)cc2)cs1` has an EC50 [1] of over 2.5 µM and a ΔTm [2] of 6.6 °C.
With `Cc1nc(-c2ccc(S(=O)(=O)NCCC(C)(C)C)cc2)cs1` the EC50 [1] was over 20 µM and the ΔTm [2] was 2.3 °C.

Source: ChEMBL document CHEMBL3286364, “Ligand efficiency driven design of new inhibitors of Mycobacterium tuberculosis transcriptional repressor EthR using fragment growing, merging, and linking approaches” (J Med Chem, 2014)
